Experimental data as given in ChEMBL document CHEMBL5058577, “EUbOPEN Chemogenomics Library 2 (Multiplex)” (2022).

System: Fibroblast
Assay: Multiplex assay against human fibroblast
Type: toxicity, cell-based
In short: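 Phenotypes for tubulin, mitochondrial mass and membrane permeability are expressed as per cents of healthy-nucleus cells. Cells were stained live at seeding with Hoechst33342, BioTracker Green Microtubule Cytoskeleton Dye, MitoTracker Red and Annexin V Alexa Fluor 680, then imaged after compound addition on a CQ1 microscope at 37°C and 5% CO2. Machine-learning gating in CellPathfinder separated Hoechst high-intensity objects from normal cells, divided normal cells by nuclear state (healthy, pyknosed, fragmented) and divided pyknosed cells into mitotic or apoptotic.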

[1] = 12 h, 1 µM, compound concentration 1 uM, replicate 1
[2] = 12 h, 1 µM, compound concentration 1 uM, replicate 2
[3] = 12 h, 10 µM, compound concentration 10 uM, replicate 1
[4] = 12 h, 10 µM, compound concentration 10 uM, replicate 2
[5] = 24 h, 1 µM, compound concentration 1 uM, replicate 1
[6] = 24 h, 1 µM, compound concentration 1 uM, replicate 2
[7] = 24 h, 10 µM, compound concentration 10 uM, replicate 1
[8] = 24 h, 10 µM, compound concentration 10 uM, replicate 2
[9] = 48 h, 1 µM, compound concentration 1 uM, replicate 1
[10] = 48 h, 1 µM, compound concentration 1 uM, replicate 2
[11] = 48 h, 10 µM, compound concentration 10 uM, replicate 1
[12] = 48 h, 10 µM, compound concentration 10 uM, replicate 2

Structure (SMILES): O=C1[C@H](Cc2ccc(O)cc2)N2C(=O)CCN(C(=O)NCc3ccccc3)[C@H]2CN1Cc1cccc2ccccc12
- Population Apoptotic (%) [1]: 32%
- Population Fragmented Nuclei (%) [1]: 18%
- Population Healthy Nuclei (%) [1]: 57%
- Population Hoechst High Intensity Objects (%) [1]: 3%
- Population Membrane Permeable-Phenotype (%) [1]: 0%
- Population Mitochondria Different-Phenotype (%) [1]: 11%
- Population Mitotic Cells (%) [1]: 67%
- Population Normal (%) [1]: 96%
- Population Pyknosed Nuclei (%) [1]: 24%
- Population Tubulin-Different-Phenotype (%) [1]: 47%
- Total Cell Count [1]: 160
- Population Apoptotic (%) [2]: 30%
- Population Fragmented Nuclei (%) [2]: 27%
- Population Healthy Nuclei (%) [2]: 45%
- Population Hoechst High Intensity Objects (%) [2]: 2%
- Population Membrane Permeable-Phenotype (%) [2]: 5%
- Population Mitochondria Different-Phenotype (%) [2]: 13%
- Population Mitotic Cells (%) [2]: 69%
- Population Normal (%) [2]: 97%
- Population Pyknosed Nuclei (%) [2]: 26%
- Population Tubulin-Different-Phenotype (%) [2]: 58%
- Total Cell Count [2]: 152
- Population Apoptotic (%) [3]: 35%
- Population Fragmented Nuclei (%) [3]: 18%
- Population Healthy Nuclei (%) [3]: 58%
- Population Hoechst High Intensity Objects (%) [3]: 8%
- Population Membrane Permeable-Phenotype (%) [3]: 0%
- Population Mitochondria Different-Phenotype (%) [3]: 24%
- Population Mitotic Cells (%) [3]: 64%
- Population Normal (%) [3]: 91%
- Population Pyknosed Nuclei (%) [3]: 23%
- Population Tubulin-Different-Phenotype (%) [3]: 84%
- Total Cell Count [3]: 146
- Population Apoptotic (%) [4]: 45%
- Population Fragmented Nuclei (%) [4]: 23%
- Population Healthy Nuclei (%) [4]: 45%
- Population Hoechst High Intensity Objects (%) [4]: 9%
- Population Membrane Permeable-Phenotype (%) [4]: 8%
- Population Mitochondria Different-Phenotype (%) [4]: 15%
- Population Mitotic Cells (%) [4]: 55%
- Population Normal (%) [4]: 90%
- Population Pyknosed Nuclei (%) [4]: 30%
- Population Tubulin-Different-Phenotype (%) [4]: 83%
- Total Cell Count [4]: 144
- Population Apoptotic (%) [5]: 42%
- Population Fragmented Nuclei (%) [5]: 16%
- Population Healthy Nuclei (%) [5]: 62%
- Population Hoechst High Intensity Objects (%) [5]: 3%
- Population Membrane Permeable-Phenotype (%) [5]: 3%
- Population Mitochondria Different-Phenotype (%) [5]: 7%
- Population Mitotic Cells (%) [5]: 57%
- Population Normal (%) [5]: 96%
- Population Pyknosed Nuclei (%) [5]: 21%
- Population Tubulin-Different-Phenotype (%) [5]: 49%
- Total Cell Count [5]: 158
- Population Apoptotic (%) [6]: 28%
- Population Fragmented Nuclei (%) [6]: 30%
- Population Healthy Nuclei (%) [6]: 47%
- Population Hoechst High Intensity Objects (%) [6]: 2%
- Population Membrane Permeable-Phenotype (%) [6]: 7%
- Population Mitochondria Different-Phenotype (%) [6]: 8%
- Population Mitotic Cells (%) [6]: 71%
- Population Normal (%) [6]: 97%
- Population Pyknosed Nuclei (%) [6]: 22%
- Population Tubulin-Different-Phenotype (%) [6]: 58%
- Total Cell Count [6]: 147
- Population Apoptotic (%) [7]: 44%
- Population Fragmented Nuclei (%) [7]: 15%
- Population Healthy Nuclei (%) [7]: 62%
- Population Hoechst High Intensity Objects (%) [7]: 10%
- Population Membrane Permeable-Phenotype (%) [7]: 1%
- Population Mitochondria Different-Phenotype (%) [7]: 44%
- Population Mitotic Cells (%) [7]: 55%
- Population Normal (%) [7]: 89%
- Population Pyknosed Nuclei (%) [7]: 21%
- Population Tubulin-Different-Phenotype (%) [7]: 83%
- Total Cell Count [7]: 141
- Population Apoptotic (%) [8]: 64%
- Population Fragmented Nuclei (%) [8]: 25%
- Population Healthy Nuclei (%) [8]: 47%
- Population Hoechst High Intensity Objects (%) [8]: 7%
- Population Membrane Permeable-Phenotype (%) [8]: 13%
- Population Mitochondria Different-Phenotype (%) [8]: 21%
- Population Mitotic Cells (%) [8]: 35%
- Population Normal (%) [8]: 92%
- Population Pyknosed Nuclei (%) [8]: 26%
- Total Cell Count [8]: 137
- Population Apoptotic (%) [9]: 62%
- Population Fragmented Nuclei (%) [9]: 22%
- Population Healthy Nuclei (%) [9]: 59%
- Population Hoechst High Intensity Objects (%) [9]: 7%
- Population Membrane Permeable-Phenotype (%) [9]: 2%
- Population Mitochondria Different-Phenotype (%) [9]: 7%
- Population Mitotic Cells (%) [9]: 37%
- Population Normal (%) [9]: 92%
- Population Pyknosed Nuclei (%) [9]: 17%
- Population Tubulin-Different-Phenotype (%) [9]: 54%
- Total Cell Count [9]: 164
- Population Apoptotic (%) [10]: 54%
- Population Fragmented Nuclei (%) [10]: 37%
- Population Healthy Nuclei (%) [10]: 45%
- Population Hoechst High Intensity Objects (%) [10]: 5%
- Population Membrane Permeable-Phenotype (%) [10]: 5%
- Population Mitochondria Different-Phenotype (%) [10]: 6%
- Population Mitotic Cells (%) [10]: 45%
- Population Normal (%) [10]: 94%
- Population Tubulin-Different-Phenotype (%) [10]: 48%
- Total Cell Count [10]: 135
- Population Apoptotic (%) [11]: 85%
- Population Fragmented Nuclei (%) [11]: 21%
- Population Healthy Nuclei (%) [11]: 58%
- Population Hoechst High Intensity Objects (%) [11]: 15%
- Population Membrane Permeable-Phenotype (%) [11]: 0%
- Population Mitochondria Different-Phenotype (%) [11]: 50%
- Population Mitotic Cells (%) [11]: 14%
- Population Normal (%) [11]: 84%
- Population Pyknosed Nuclei (%) [11]: 20%
- Population Tubulin-Different-Phenotype (%) [11]: 85%
- Total Cell Count [11]: 124
- Population Apoptotic (%) [12]: 66%
- Population Fragmented Nuclei (%) [12]: 32%
- Population Healthy Nuclei (%) [12]: 53%
- Population Hoechst High Intensity Objects (%) [12]: 10%
- Population Membrane Permeable-Phenotype (%) [12]: 5%
- Population Mitochondria Different-Phenotype (%) [12]: 38%
- Population Mitotic Cells (%) [12]: 33%
- Population Normal (%) [12]: 89%
- Population Pyknosed Nuclei (%) [12]: 14%
- Population Tubulin-Different-Phenotype (%) [12]: 94%
- Total Cell Count [12]: 119
